This is an account of results in ChEMBL document CHEMBL1158826, “Anti-inflammatory activity of verminoside from Kigelia africana and evaluation of cutaneous irritation in cell cultures and reconstituted human epidermis” (J Nat Prod, 2005).

Data set [1] is filed under the species Homo sapiens. Nature of the data set: Antiinflammatory activity against reconstituted human epidermis model assessed as inhibition of IL1alpha release after 72 hrs by ELISA relative to control. In kind it is functional. To be noted: Skin epidermis. In a few lines: (§1)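 Reconstituted human epidermis (0.63 cm2, differentiated from normal human keratinocytes) received 50 µL of PBS solutions applied topically. Concentrations were 1, 2, 3% for extract and 0.25, 0.5, 1% for pure compound. Tissues were held at 37 °C, 5% CO2, with daily medium change. Underlying medium was collected at 24 or 72 h and IL-1α (pg/mL) quantified by ELISA. Controls were PBS and SDS 0.25%. Three independent experiments.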
Background: ELISA stands for enzyme-linked immunosorbent assay.

For data set [2], the species on record is Homo sapiens. As to the kind of experiment: Antiinflammatory activity against reconstituted human epidermis model assessed as inhibition of IL1alpha release after 24 hrs by ELISA relative to control. To be noted: Skin epidermis. In kind it is functional. The procedure, abridged:
as §1

Data set [3] deals with Skin epidermis. As to the kind of experiment: Effect on morphological changes in reconstituted human epidermis model assessed as induction of tissue degeneration and necrosis after 24 hrs. The data set is classed as functional. The procedure, abridged: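 Reconstituted epidermis was dosed topically with PBS solutions at 1-3% (extract) or 0.25-1% (compound), with PBS and SDS 0.25% as controls. After 24 or 72 h, tissues were fixed in 10% formalin, dehydrated through ethanol and toluene, and paraffin-embedded. Sections of 5 µm were stained with H&E and examined by light microscopy at 200×.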

The test system of data set [4] is J774.A1. Nature of the data set: Antiinflammatory activity against mouse J774A1 macrophages assessed as inhibition of LPS-induced iNOS expression at 1 mM treated 1 hr before LPS challenge and measured after 24 hrs by Western blot analysis. The data set is classed as functional, cell-based. The procedure, abridged: (§2)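 J774.A1 cells were given test solutions in PBS (0.01-1 mM) 1 h before and together with LPS (6 × 103 u/mL). After 24 h with LPS, cells were lysed and iNOS protein detected by Western blot with densitometry. Results are % inhibition versus LPS alone, from 3-6 independent experiments in triplicate. One-way ANOVA.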

The test system of data set [5] is J774.A1. As to the kind of experiment: Cytotoxicity against mouse J774A1 macrophages grown in monolayers by MTT assay. In kind it is cell-based. The procedure, abridged: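 Monolayer J774.A1 cells were exposed to test solutions in PBS, 0.01-1 mM for pure compounds and 1-1000 µg/mL for extract. Viability was read by MTT assay and expressed as % of PBS-treated controls. Experiments were repeated at least three times with three or more observations each. ANOVA with Bonferroni.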

The test system of data set [6] is J774.A1. Nature of the data set: Antiinflammatory activity against mouse J774A1 macrophages assessed as inhibition of LPS-induced NO release pretreated for 1 hr before LPS challenge measured after 24 hrs by Griess method. In kind it is functional, cell-based. The procedure, abridged:
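Nitrite measured in medium by Griess reaction 24 h after LPS (6 × 103 u/mL). J774.A1 cells plated at 1.5 × 106 in P60 plates. Test solutions in PBS (0.01-1 mM) were added 1 h before and again together with LPS. Nitrite was read against a sodium nitrite standard curve in culture medium. Inhibition is given as % versus LPS-only cells. At least 3 independent experiments, 3 replicates each.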

The nature of data set [7]: Cytotoxicity against reconstituted human epidermal cells assessed as cell viability after 72 hrs by MTT assay. In kind it is cell-based. In a few lines:
(§3)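 Epidermis tissues were dosed topically with 50 µL of PBS solutions (extract 1-3%, compound 0.25-1%) in duplicate and kept at 37 °C, 5% CO2 for 24 or 72 h, with medium changed daily. Controls were PBS pH 7.2 and SDS 0.25%. After washing, MTT (0.5 mg/mL) was added for 3 h at 37 °C and OD read at 570 nm. Results are % viability versus PBS-treated epidermis.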
(In general: Tetrazolium dyes change colour on reduction, which living cells bring about.)

Data set [8] is described as follows: Cytotoxicity against reconstituted human epidermal cells assessed as cell viability after 24 hrs by MTT assay. In kind it is cell-based. In a few lines:
as §3

For data set [9], the system named is J774.A1. As to the kind of experiment: Antiinflammatory activity against mouse J774A1 macrophages assessed as inhibition of LPS-induced iNOS expression pretreated for 1 hr before LPS challenge and measured after 24 hrs by Western blot analysis. In kind it is functional, cell-based. In a few lines:
as §2
(In western blotting, separated proteins are transferred to a membrane and probed.)

Each structure is given as a SMILES string. Activity calls are given as the source filed them. The rule behind the calls is not given here.

As for `CCCCCCCCCCCCOS(=O)(=O)[O-].[Na+]`, the figures for the Activity in data set [1] and in data set [2] were 110 pg/mL and 250 pg/mL, respectively. Besides, the outcome in data set [3] was Active.
In general, EC50 refers to the concentration that produces a half-maximal response. Consider `C[C@@H]1O[C@@H](O[C@@H]2[C@@H](O)[C@H](OCCc3ccc(O)c(O)c3)O[C@H](CO)[C@H]2OC(=O)/C=C/c2ccc(O)c(O)c2)[C@H](O)[C@H](O)[C@H]1O` [ACETOSIDE], for which the outcome in data set [4] was Active. This compound also showed a half-maximal effective concentration (EC50) in data set [5] of 490 µM.
As for `O=C(/C=C/c1ccc(O)c(O)c1)O[C@@H]1C2C=CO[C@H](O[C@@H]3O[C@H](CO)[C@@H](O)[C@H](O)[C@H]3O)C2[C@]2(CO)O[C@H]12` (some centres undefined) [VERMINOSIDE], the Activity entry in data set [6] is “Dose-dependent effect”; in data set [7] it was “Non-toxic”; in data set [8], “Non-toxic”; in data set [9], “Dose-dependent effect”.
